Laboratory results published in ChEMBL document CHEMBL4428114, “An LP1 analogue, selective MOR agonist with a peculiar pharmacological profile, used to scrutiny the ligand binding domain” (Bioorg Med Chem, 2016).
Active and inactive are the calls of the source.

Columns and labels:
Mus musculus [1] = assay: Antinociceptive activity in CB1 mouse assessed as increase in tail flick latency at 5 mg/kg, ip administered 45 mins post naloxone challenge measured up to 90 mins in presence of naloxone; format: functional, organism-based
Outline: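 Naloxone was given at 3 mg/kg ip, 45 min before 5 mg/kg ip test compound, in male Swiss CB1 mice (25–30 g). Infrared tail-flick latency (lower third of tail, 10 s cutoff, baseline mean of three readings) was measured at 30, 60 and 90 min post-injection (n = 8).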

Mus musculus [2] = assay: Antinociceptive activity in CB1 mouse assessed as increase in tail flick latency at 5 mg/kg, ip up to 90 mins; format: functional, organism-based
Mu-type opioid receptor [3] = biological target: T1, Mu-type opioid receptor (Homo sapiens, UniProt P35372); assay: Displacement of [3H]DAMGO from MOR in HEK293 cells; format: cell-based
T1 sequence (P35372 whole entry): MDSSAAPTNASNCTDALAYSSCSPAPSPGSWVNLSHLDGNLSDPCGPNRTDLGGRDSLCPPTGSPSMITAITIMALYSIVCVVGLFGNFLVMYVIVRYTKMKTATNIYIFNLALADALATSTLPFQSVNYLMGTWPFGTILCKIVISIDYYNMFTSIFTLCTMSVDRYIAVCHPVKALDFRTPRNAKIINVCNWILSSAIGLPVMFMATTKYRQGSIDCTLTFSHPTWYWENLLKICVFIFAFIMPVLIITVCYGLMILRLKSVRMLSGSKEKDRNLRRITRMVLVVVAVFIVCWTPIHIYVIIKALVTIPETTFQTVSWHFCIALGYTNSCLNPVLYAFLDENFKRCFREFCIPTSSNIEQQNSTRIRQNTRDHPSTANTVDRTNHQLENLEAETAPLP

[4] = biological target: Mu-type opioid receptor (Cavia porcellus) (UniProt P97266); assay: Agonist activity at MOR in Dunkin-Hartley guinea pig ileum assessed as inhibition of electrically-evoked contractions; format: tissue-based
Chain of Mu-type opioid receptor (Cavia porcellus) (P97266 whole entry): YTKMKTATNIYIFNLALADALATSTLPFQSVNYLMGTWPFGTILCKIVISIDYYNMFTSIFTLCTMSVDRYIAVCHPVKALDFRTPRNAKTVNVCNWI
Outline: (§1)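 Guinea-pig ileum strips held under a 2 g load and equilibrated for 60 min. Contractions were evoked by transmural single pulses (0.1 Hz, 0.3 ms, 200 mA), followed by a further 60–90 min equilibration with repeated Krebs changes. Compound was added cumulatively, at least 5 min per step. Inhibition was expressed as percentage change from baseline, with EC50 from non-linear curve fitting (n = 6–8).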

[5] = Selectivity ratio of Ki for displacement of [3H]U69593 from rat KOR expressed in CHO cells to Ki for displacement of [3H]DAMGO from MOR in HEK293 cells; format: cell-based
[6] = biological target: Kappa-type opioid receptor (Rattus norvegicus, UniProt P34975); assay: Displacement of [3H]U69593 from rat KOR expressed in CHO cells; format: cell-based
Chain of Kappa-type opioid receptor (Rattus norvegicus, UniProt P34975) (P34975 whole entry): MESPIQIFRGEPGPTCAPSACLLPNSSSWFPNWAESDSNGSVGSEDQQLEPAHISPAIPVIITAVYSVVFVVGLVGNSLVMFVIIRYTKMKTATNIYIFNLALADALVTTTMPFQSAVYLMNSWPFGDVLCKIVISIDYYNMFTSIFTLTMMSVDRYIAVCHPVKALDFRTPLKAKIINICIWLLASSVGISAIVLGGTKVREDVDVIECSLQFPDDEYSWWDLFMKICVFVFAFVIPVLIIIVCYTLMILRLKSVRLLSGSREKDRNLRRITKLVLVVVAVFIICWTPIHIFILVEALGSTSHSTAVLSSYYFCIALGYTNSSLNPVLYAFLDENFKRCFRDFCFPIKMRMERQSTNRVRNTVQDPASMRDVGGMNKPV

[7] = biological target: Delta-type opioid receptor (Homo sapiens, UniProt P41143); assay: Displacement of [3H]DPDPE from human DOR expressed in CHO cells; format: cell-based
Chain of Delta-type opioid receptor (P41143 whole entry): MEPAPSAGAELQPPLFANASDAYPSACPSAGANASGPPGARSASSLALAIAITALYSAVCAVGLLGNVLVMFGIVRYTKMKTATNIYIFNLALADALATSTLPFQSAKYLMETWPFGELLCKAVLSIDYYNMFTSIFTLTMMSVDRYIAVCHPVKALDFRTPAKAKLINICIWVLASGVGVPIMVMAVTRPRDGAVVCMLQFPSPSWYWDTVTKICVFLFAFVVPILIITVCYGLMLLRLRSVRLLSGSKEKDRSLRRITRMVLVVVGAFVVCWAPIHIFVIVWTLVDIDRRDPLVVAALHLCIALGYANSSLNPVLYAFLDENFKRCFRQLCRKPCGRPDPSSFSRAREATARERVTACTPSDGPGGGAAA

[8] = biological target: Mu-type opioid receptor (Cavia porcellus) (UniProt P97266); assay: Agonist activity at MOR in Dunkin-Hartley guinea pig ileum assessed as inhibition of electrically-evoked contractions in presence of kappa-opioid receptor antagonist norBNI; format: tissue-based; outline: as §1
Homo sapiens [9] = species on record: Homo sapiens; assay: Selectivity ratio of Ki for displacement of [3H]DPDPE from human DOR expressed in CHO cells to Ki for displacement of [3H]DAMGO from MOR in HEK293 cells; format: cell-based
Mus musculus [10] = assay: Antinociceptive activity in ip dosed CB1 mouse assessed as increase in tail flick latency after 30 mins; format: functional, organism-based
[11] = biological target: Mu-type opioid receptor (Cavia porcellus) (UniProt P97266); assay: Agonist activity at MOR in Dunkin-Hartley guinea pig ileum assessed as inhibition of electrically-evoked contractions in presence of mu-opioid receptor agonist DAMGO; format: tissue-based; outline: as §1
[12] = biological target: Mu-type opioid receptor (Cavia porcellus) (UniProt P97266); assay: Agonist activity at MOR in Dunkin-Hartley guinea pig ileum assessed as inhibition of electrically-evoked contractions in presence of mu-opioid receptor antagonist naloxonazine; format: tissue-based
Outline: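 Electrically stimulated guinea-pig ileum strips (2 g load; single pulses 0.1 Hz, 0.3 ms, 200 mA) were tested with naloxonazine present at 10^-6 M. Agonist was added cumulatively, at least 5 min apart, after 60–90 min equilibration in Krebs. Response was taken as percentage inhibition from baseline, with EC50 by non-linear fitting (n = 6–8).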

[13] = biological target: Mu-type opioid receptor (Cavia porcellus) (UniProt P97266); assay: Agonist activity at MOR in Dunkin-Hartley guinea pig ileum assessed as inhibition of electrically-evoked contractions in presence of opioid receptor antagonist naloxone; format: tissue-based
Outline: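 Cumulative concentration–response curves were run on electrically stimulated guinea-pig ileum strips (2 g load; 0.1 Hz, 0.3 ms, 200 mA) with a single naloxone concentration of 10^-6 M. […]. Contractions were scored as percentage change from baseline.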

Mu-type opioid receptor [14] = biological target: T1, Mu-type opioid receptor; assay: Displacement of [3H]Diprenorphine from human MOR expressed in HEK293 cell membranes by liquid scintillation counting
[15] = biological target: Kappa-type opioid receptor (Homo sapiens, UniProt P41145); assay: Displacement of [3H]Diprenorphine from human KOR expressed in HEK293 cell membranes by liquid scintillation counting
Chain of Kappa-type opioid receptor (Homo sapiens, UniProt P41145) (P41145 whole entry): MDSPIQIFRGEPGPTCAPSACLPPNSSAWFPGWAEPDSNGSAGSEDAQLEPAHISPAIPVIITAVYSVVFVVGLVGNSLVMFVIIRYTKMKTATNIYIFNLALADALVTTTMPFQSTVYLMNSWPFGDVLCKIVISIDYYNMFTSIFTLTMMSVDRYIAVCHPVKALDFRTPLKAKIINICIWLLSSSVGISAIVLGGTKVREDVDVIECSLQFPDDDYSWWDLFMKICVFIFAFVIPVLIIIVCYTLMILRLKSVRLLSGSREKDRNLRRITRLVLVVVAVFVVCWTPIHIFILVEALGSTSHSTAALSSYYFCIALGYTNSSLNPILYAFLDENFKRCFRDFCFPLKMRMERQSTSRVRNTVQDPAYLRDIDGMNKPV

Homo sapiens [16] = species on record: Homo sapiens; assay: Selectivity ratio of Ki for displacement of [3H]Diprenorphine from human KOR expressed in HEK293 cell membranes to Ki for displacement of [3H]Diprenorphine from human MOR expressed in HEK293 cell membranes
Mus musculus [17] = assay: Antinociceptive activity in CB1 mouse assessed as increase in tail flick latency at 5 mg/kg, ip after 60 mins; format: functional, organism-based

Row | SMILES | Ki (Mu-type opioid receptor [3]) | Ratio Ki [5] | Ki [6] | Ki [7] | Ratio Ki (Homo sapiens [9]) | other results
1 | C[C@H]1[C@H]2Cc3ccc(O)cc3[C@]1(C)CCN2CCC(=O)NCC(c1ccccc1)c1ccccc1 | 0.5 nM | 380 | 190 nM | 440 nM | 880 | Activity (Mus musculus [1]): inactive; Activity (Mus musculus [2]): Active; Activity [4]: Dose-dependent effect; pD2 [4]: 6.8; pD2 [8]: 6.9; Activity (Mus musculus [10]): Dose-dependent effect; pD2 [11]: 7; pD2 [12]: 6.5; pD2 [13]: 6.4
2 | COc1ccsc1CNCC[C@@]1(c2ccccn2)CCC2(CCCC2)OC1 | – | – | – | – | – | Ki (Mu-type opioid receptor [14]): 6 nM; Ki [15]: < 10000 nM; Ratio Ki (Homo sapiens [16]): 1670
3 | C[C@H]1[C@H]2Cc3ccc(O)cc3[C@]1(C)CCN2CCC(=O)N1CCc2ccccc2C1c1ccccc1 (mixture of isomers) | 96 nM | – | – | – | – | –
4 | C[C@H]1[C@H]2Cc3ccc(O)cc3[C@]1(C)CCN2CCC(=O)N1CCc2ccccc2[C@H]1c1ccccc1 | 470 nM | 4.04 | 1900 nM | 7900 nM | 16.8 | –
5 | C[C@H]1[C@H]2Cc3ccc(O)cc3[C@]1(C)CCN2CCC(=O)N(C)C(c1ccccc1)c1ccccc1 | 160 nM | 2.31 | 370 nM | 1400 nM | 8.75 | pD2 [4]: 5.7
6 | C[C@H]1[C@H]2Cc3ccc(O)cc3[C@]1(C)CCN2CCC(=O)NC(c1ccccc1)c1ccccc1 | 84 nM | 8.09 | 680 nM | 2900 nM | 34.5 | pD2 [13]: 4.1
7 | C[C@H]1[C@H]2Cc3ccc(O)cc3[C@]1(C)CCN2CCC(=O)Nc1ccccc1 | – | 132 | 110 nM | – | 33.8 | –
8 | CN1CC[C@]23c4c5ccc(O)c4O[C@H]2[C@@H](O)C=C[C@H]3[C@H]1C5 | – | – | – | – | – | Activity (Mus musculus [2]): Active; Activity (Mus musculus [17]): Active
9 | C[C@H]1[C@H]2Cc3ccc(O)cc3[C@]1(C)CCN2CCC(=O)N1CCc2ccccc2[C@@H]1c1ccccc1 | 380 nM | 12.5 | 900 nM | 2900 nM | 35 | –
